We go through 40 compounds from PubChem BioAssay.

Each structure is given as a SMILES string. Unmarked numbers belong to inactive results. The source made the active and inactive calls.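 The calls were made as follows, unless noted: active = viability at or below 30% in both replicate assays; inconclusive = viability at or below 30% in just one of the two assays; inactive = the rest.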

The first test is described as follows: reduced viability of SK-BR-3 breast cancer cells – cell-based, 24 h, human, pilot screen (AID 572;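 active = viability at or below 10% of carrier control in both of two separate runs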;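 also: compound exposure lasted between 18 and 24 h rather than exactly 24 h; 100% = carrier-treated control wells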). Conditions: SK-BR-3 viability, CellTiter-Glo luminescence, at 10 µM, stronger effect = lower value. (Cellular ATP, detected with luciferase, serves as a proxy for viable cell number.)
By viability is commonly meant a read-out of living cells in per cent, often relative to untreated cells. Consider `COc1ccc(Oc2c(C)oc3cc(OC(=O)N4CCOCC4)ccc3c2=O)cc1`, for which the viability was 91%.

Regarding `C[C@@H]1C[C@H](O)c2cc(Cl)ccc2N1`, the viability is 104%.

For the compound `O=C(NCCCNC1CCCCC1)c1ccc(/C=N/O)nc1`, the viability is 84%.

Turning to `CC(=O)Nc1ccc(S(=O)(=O)N2CCC(c3nc4ccccc4[nH]3)CC2)cc1`, the viability is 93%.

Turning to `CCOc1ccc(S(=O)(=O)Nc2ccccc2C(=O)Nc2ccccc2N2CCOCC2)cc1`, the viability was 104%.

Regarding `O=C(c1ccc(COc2c(F)c(F)c(F)c(F)c2F)o1)N1CCOCC1`, the viability is 111%.

`CC(C)[C@H](NC(=O)NC1CCCC1)C(=O)O`: the viability was 103%.

`CCOC(=O)C(C)(C)Sc1nc2c(cnn2-c2ccc(C)cc2)c(=O)[nH]1`: the viability was 99%.

For the compound `COc1ccccc1NC(=O)c1ccc(COc2ccccc2OC)o1`, the viability is 95.5%.

Regarding `O=C(NCc1ccccn1)Nc1ccc2c(c1)OCO2`, the viability was 100%.

Turning to `CCSc1nnc(NC(=O)CSc2ncccn2)s1`, the viability is 97.5%.

Consider `O=C(OCc1nnc(-c2ccc(Cl)cc2)o1)c1ccc(=O)n(Cc2ccccc2)n1`, for which the viability was 84.5%.

In the case of `COc1ccc(C(=O)NCCn2ccc3ccccc32)c(OC)c1`, the viability is 95%.

For the compound `O=C(NCc1cccs1)C1CCN(S(=O)(=O)c2cccs2)CC1`, the viability was 103%.

As to `CCC(C)n1[nH]c(=O)c2c(C)cc(C)nc21` (stereo not drawn), the viability is 97.5%.

`CC1(C)OC(=O)C(=CNC(CCC(N)=O)C(=O)O)C(=O)O1` (stereo not drawn): the viability is 100%.

`O=c1c(CN2CCN(Cc3ccccc3)CC2)coc2ccc(Cl)cc12`: the viability was 90%.

For the compound `Cn1c(=O)[nH]c2cc3ccccc3cc21`, the viability was 118%.

On to `COc1ccc(-c2[nH]nc3c2C(c2ccccc2OC(=O)N2CCOCC2)C(C#N)=C(N)O3)cc1` (stereo not drawn), for which the viability was 120%.

`COC(=O)C1=C(N)Oc2cc(C)[nH]c(=O)c2C1c1ccncc1` (stereo not drawn): the viability is 132%.

`CCn1c2ccccc2c2cc(NC(=O)CSc3nnc(C4CC4)n3Cc3ccco3)ccc21`: the viability was 104%.

`O=C(CSc1nc2ncccc2[nH]1)Nc1ccc2c(c1)OCCO2`: the viability was 108%.

Consider `CCSc1nnc(NC(=O)c2nn(C(C)C)c(=O)c3ccccc23)s1`, for which the viability is 99%.

Another test is described as follows: HUVEC growth inhibition – cell-based, human, primary screen (AID 575).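 Also: 100% = median of untreated cell wells with 0.1% DMSO on each plate.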 Conditions: HUVEC proliferation, CellTiter-Glo luminescence, 72 h; at 10 µM; stronger effect = lower value. A digest of the protocol:
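System: primary human umbilical vein endothelial cells; Quantity: 1250 endothelial cells in each well; Buffer or medium: supplemented EBM, 2% fetal bovine serum; Doses: one dose, 10 µM final, 0.1% DMSO; Incubation: 72 h compound incubation; Technique: ATP-based CellTiter-Glo luminescent read; Evaluation: percent of median DMSO-control luminescence; Controls: vehicle and MePR control wells.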
For the compound `Cc1sc2ncnc(OCC(=O)N3CCN(S(=O)(=O)c4ccc(Cl)cc4)CC3)c2c1C`, the viability was 89.2%.

As to `CCOC(=O)CNS(=O)(=O)c1c(C)noc1C`, the viability was 70.6%.

For `COC(=O)c1onc(C(=O)c2ccccc2)c1C(=O)OC`, the viability is 98.8%.

On to `O=C(O)c1cccc(CN2C(=O)SC(Nc3ccccc3)C2=O)c1` (stereo not drawn), for which the viability is 83%.

In the case of `COC(=O)C1C(=O)c2c([nH]c(C(=O)OCCOC(C)C)c2C)CC1C` (stereo not drawn), the viability is 97.8%.

Consider `CCOC(=O)c1c(NC(=O)CSc2nnc(-c3ccc(OC)cc3)o2)sc2c1CCC2`, for which the viability is 76.1%.

Turning to `O=C(c1cccnc1NCc1ccccc1)N1CCOCC1`, the viability is 86.4%.

Turning to `O=C1CC(N2CCN(c3cccc(C(F)(F)F)c3)CC2)C(=O)N1c1ccccc1` (stereo not drawn), the viability is 92.3%.

On to `Cc1ccc(N=C2NC(=O)CS2)c(C)c1`, for which the viability was 89.7%.

In the case of `O=C(NCc1cccs1)C1CCCN(c2ncccn2)C1` (stereo not drawn), the viability is 105%.

As for `Cc1cc2ncn(N)c2cc1C`, the viability was 101%.

For `COc1ccccc1N1CCN(C(=O)CSc2nc(-c3ccccc3)cc(=O)[nH]2)CC1`, the viability is 80.8%.

Take `Cc1nn(-c2ccccc2)c(Cl)c1C(=O)NCC(=O)O`: the viability was 105%.

As for `COc1nc(N2CCOCC2)nc(-n2cccc2)n1`, the viability was 90.6%.

Regarding `CCSc1nnc(NC(=O)C(CC)(C(F)(F)F)C(F)(F)F)s1`, the viability was 68.9%.

Turning to `COC(=O)C1CCN(C(=O)NC(C)(C)C)CC1`, the viability is 104%.

Regarding `Cc1nn(-c2ccc(Cl)cc2)c2sc(C(=O)N3CCN(c4ccccn4)CC3)cc12`, the viability is 51.6%.

`COc1ccc(Oc2c(C)oc3cc(OC(=O)N4CCOCC4)ccc3c2=O)cc1`: the viability is 105%.

In the case of `C[C@@H]1C[C@H](O)c2cc(Cl)ccc2N1`, the viability was 86.1%.

For the compound `O=C(NCCCNC1CCCCC1)c1ccc(/C=N/O)nc1`, the viability is 92.4%.

With `CC(=O)Nc1ccc(S(=O)(=O)N2CCC(c3nc4ccccc4[nH]3)CC2)cc1`, the viability was 78.9%.

For `CCOc1ccc(S(=O)(=O)Nc2ccccc2C(=O)Nc2ccccc2N2CCOCC2)cc1`, the viability is 74.5%.

Consider `O=C(c1ccc(COc2c(F)c(F)c(F)c(F)c2F)o1)N1CCOCC1`, for which the viability was 100%.

With `CC(C)[C@H](NC(=O)NC1CCCC1)C(=O)O`, the viability was 87.9%.

Consider `CCOC(=O)C(C)(C)Sc1nc2c(cnn2-c2ccc(C)cc2)c(=O)[nH]1`, for which the viability was 90.4%.

Consider `COc1ccccc1NC(=O)c1ccc(COc2ccccc2OC)o1`, for which the viability was 87.6%.

As for `O=C(NCc1ccccn1)Nc1ccc2c(c1)OCO2`, the viability was 78.7%.

For the compound `CCSc1nnc(NC(=O)CSc2ncccn2)s1`, the viability was 112%.

Turning to `O=C(OCc1nnc(-c2ccc(Cl)cc2)o1)c1ccc(=O)n(Cc2ccccc2)n1`, the viability was 102%.

Turning to `COc1ccc(C(=O)NCCn2ccc3ccccc32)c(OC)c1`, the viability was 88.7%.

In the case of `O=C(NCc1cccs1)C1CCN(S(=O)(=O)c2cccs2)CC1`, the viability is 89.8%.

As for `CCC(C)n1[nH]c(=O)c2c(C)cc(C)nc21` (stereo not drawn), the viability is 95.8%.

Turning to `CC1(C)OC(=O)C(=CNC(CCC(N)=O)C(=O)O)C(=O)O1` (stereo not drawn), the viability is 109%.

Turning to `O=c1c(CN2CCN(Cc3ccccc3)CC2)coc2ccc(Cl)cc12`, the viability is 100%.

As for `Cn1c(=O)[nH]c2cc3ccccc3cc21`, the viability was 26.6% (active).

`COc1ccc(-c2[nH]nc3c2C(c2ccccc2OC(=O)N2CCOCC2)C(C#N)=C(N)O3)cc1` (stereo not drawn): the viability is 96.2%.

Regarding `COC(=O)C1=C(N)Oc2cc(C)[nH]c(=O)c2C1c1ccncc1` (stereo not drawn), the viability was 94.4%.

As for `CCn1c2ccccc2c2cc(NC(=O)CSc3nnc(C4CC4)n3Cc3ccco3)ccc21`, the viability is 75.5%.

Regarding `O=C(CSc1nc2ncccc2[nH]1)Nc1ccc2c(c1)OCCO2`, the viability is 85.6%.

Regarding `CCSc1nnc(NC(=O)c2nn(C(C)C)c(=O)c3ccccc23)s1`, the viability was 81.5%.
